Four molecules from ChEMBL document CHEMBL3091335, “Design and synthesis of potent and selective P2X₃ receptor antagonists derived from PPADS as potential pain modulators” (Eur J Med Chem, 2013) can be followed below.

Test [1] addresses T1, P2X purinoceptor 1 (Mus musculus, UniProt P51576).
T1 sequence (P51576 whole entry): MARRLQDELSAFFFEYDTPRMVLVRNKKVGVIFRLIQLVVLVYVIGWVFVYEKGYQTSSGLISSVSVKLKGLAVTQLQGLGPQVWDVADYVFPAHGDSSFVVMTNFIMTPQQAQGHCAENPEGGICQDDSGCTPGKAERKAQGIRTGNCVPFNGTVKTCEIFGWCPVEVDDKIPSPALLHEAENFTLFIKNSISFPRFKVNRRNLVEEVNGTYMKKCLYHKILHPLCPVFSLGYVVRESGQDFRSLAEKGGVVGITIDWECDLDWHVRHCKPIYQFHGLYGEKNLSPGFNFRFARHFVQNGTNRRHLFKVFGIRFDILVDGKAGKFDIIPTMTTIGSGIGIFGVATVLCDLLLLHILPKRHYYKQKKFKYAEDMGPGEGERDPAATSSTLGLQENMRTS
Briefly: Antagonist activity at recombinant mouse P2X1 receptor expressed in Xenopus oocytes assessed as inhibition of ATP-induced ion current preincubated for 20 mins followed by ATP addition by two-electrode voltage clamp assay. It is filed as cell-based. The method, boiled down:
(§1)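 Defolliculated Xenopus oocytes were injected with mP2X1 or hP2X3 cRNA (40 nL), held 24 h at 18 °C in Barth's solution, then stored at 4 °C for up to 12 days. Two-electrode voltage clamp was run at Vh −70 mV in HEPES/BaCl2 buffer at pH 7.5. ATP was superfused for 60–120 s with 20 min washout. Currents were normalized to the ATP response, giving % inhibition or IC50 from inhibition curves; mean ± SEM, n≥3.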

Test [2] addresses T2, P2X purinoceptor 1 (Rattus norvegicus, UniProt P47824).
T2 sequence (P47824 whole entry): T1 sequence (P51576 whole entry) with G60D, M108V, A113T, H180R, L223Q, S231N, E260K, R314H, R381H, A384V
The test can be described thus: Antagonist activity at recombinant rat P2X1 receptor expressed in Xenopus oocytes assessed as ion flux stimulation. It is filed as cell-based.

The target of test [3] is T1, P2X purinoceptor 1. The test can be described thus: Antagonist activity at mouse P2X1 receptor.
Test [4] deals with T3, P2X purinoceptor 3 (Homo sapiens) (UniProt P56373).
T3 sequence (whole entry): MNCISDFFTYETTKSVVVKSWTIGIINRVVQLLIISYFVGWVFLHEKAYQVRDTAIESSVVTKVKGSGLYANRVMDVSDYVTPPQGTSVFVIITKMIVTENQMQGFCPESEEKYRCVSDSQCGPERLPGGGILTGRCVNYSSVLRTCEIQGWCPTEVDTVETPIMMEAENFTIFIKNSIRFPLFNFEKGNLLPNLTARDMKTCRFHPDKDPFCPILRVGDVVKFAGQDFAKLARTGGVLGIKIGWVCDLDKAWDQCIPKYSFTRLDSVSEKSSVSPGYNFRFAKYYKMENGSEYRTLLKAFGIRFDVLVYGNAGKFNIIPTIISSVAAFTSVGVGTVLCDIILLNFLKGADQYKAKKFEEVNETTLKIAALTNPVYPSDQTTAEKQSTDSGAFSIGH
The test can be described thus: Antagonist activity at recombinant human P2X3 receptor expressed in Xenopus oocytes assessed as inhibition of ATP-induced ion current at 1 uM preincubated for 15 mins followed by ATP addition by two-electrode voltage clamp assay relative to control. It is filed as cell-based.

Test [5] deals with T4, P2X2/P2X3 receptor (Rattus norvegicus) (UniProt P49653+P49654). The test can be described thus: Antagonist activity at recombinant rat P2X2/3 receptor expressed in Xenopus oocytes assessed as inhibition of ATP-induced ion current at 100 nM preincubated for 15 mins followed by ATP addition by two-electrode voltage clamp assay relative to control. It is filed as cell-based.

A further test has as its target T5, P2X purinoceptor 3 (Homo sapiens, UniProt P56373).
T5 sequence (P56373 whole entry): T3 sequence (whole entry)
Briefly: Antagonist activity at recombinant human P2X3 receptor expressed in Xenopus oocytes assessed as inhibition of ATP-induced ion current preincubated for 20 mins followed by ATP addition by two-electrode voltage clamp assay. It is filed as cell-based. In short, it runs like this:
as §1

Test [6] addresses T6, P2X purinoceptor 7 (Homo sapiens) (UniProt Q99572).
T6 sequence (whole entry): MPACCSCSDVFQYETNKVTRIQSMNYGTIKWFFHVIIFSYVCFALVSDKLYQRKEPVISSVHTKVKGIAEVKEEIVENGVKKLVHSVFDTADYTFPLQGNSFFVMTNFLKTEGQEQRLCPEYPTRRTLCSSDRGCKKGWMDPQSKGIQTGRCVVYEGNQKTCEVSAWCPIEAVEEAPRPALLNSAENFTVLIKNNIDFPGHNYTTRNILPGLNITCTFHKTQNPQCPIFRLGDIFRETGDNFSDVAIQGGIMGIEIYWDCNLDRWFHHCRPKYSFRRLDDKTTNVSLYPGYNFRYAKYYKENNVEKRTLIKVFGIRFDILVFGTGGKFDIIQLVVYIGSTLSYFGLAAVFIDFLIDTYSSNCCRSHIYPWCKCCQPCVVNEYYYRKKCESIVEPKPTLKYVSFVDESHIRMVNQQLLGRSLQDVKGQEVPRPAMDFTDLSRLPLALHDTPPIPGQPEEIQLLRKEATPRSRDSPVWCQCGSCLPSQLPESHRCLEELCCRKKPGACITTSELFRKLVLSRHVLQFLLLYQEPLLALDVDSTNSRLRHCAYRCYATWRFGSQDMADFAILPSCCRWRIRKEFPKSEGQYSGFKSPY
The test can be described thus: Antagonist activity at human P2X7 receptor expressed in HEK293 cells assessed as inhibition of BzATP-induced accumulation of ethidium+ at 10 uM after 120 mins by fluorescence assay relative to control. It is filed as cell-based. In short, it runs like this:
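HEK293 cells expressing hP2X7 were grown in DMEM with 10% FBS at 37 °C under 5% CO2, harvested with trypsin/EDTA and resuspended at 2.5 × 10⁶ cells/mL in KCl/glucose/EDTA/HEPES buffer (pH 7.4) with ethidium bromide. Cells were plated at 2 × 10⁵ cells/well with BzATP and incubated at 37 °C for 120 min. Fluorescence was read at ex 530/em 590 nm; mean ± SEM, n≥3.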

Test [7] has as its target T7, P2X purinoceptor 1 (Mus musculus) (UniProt P51576).
T7 sequence (whole entry): T1 sequence (P51576 whole entry)
Briefly: Antagonist activity at recombinant mouse P2X1 receptor expressed in Xenopus oocytes assessed as inhibition of ATP-induced ion current at 10 uM preincubated for 20 mins followed by ATP addition by two-electrode voltage clamp assay relative to control. It is filed as cell-based. The method, boiled down: as §1

For test [8], the target named is T3, P2X purinoceptor 3 (Homo sapiens). Briefly: Antagonist activity at recombinant human P2X3 receptor expressed in Xenopus oocytes assessed as inhibition of ATP-induced ion current at 100 nM preincubated for 15 mins followed by ATP addition by two-electrode voltage clamp assay relative to control. It is filed as cell-based.
Test [9] in a line: Antinociceptive activity in rat spinal dorsal horn assessed as inhibition of electrically-stimulated long term potentiation at 20 uM by Di-4-ANEPPS dye-based assay relative to control. It is filed as functional. The following applies: Dorsal horn of spinal cord. The method, boiled down:
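Ex vivo rat spinal cord slices (0.5 mm) loaded with voltage-sensitive dye Di-4-ANEPPS; optical signal in dorsal horn monitored before and after LTP induction by 2 Hz electrical stimulation (0.5 msec pulse) for 2 min. Expressed as % inhibition of LTP with compound treatment; means ± SD of 4 samples; pregabalin positive control.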

Test [10] deals with T4, P2X2/P2X3 receptor (Rattus norvegicus). The test can be described thus: Antagonist activity at recombinant rat P2X2/3 receptor expressed in Xenopus oocytes assessed as inhibition of ATP-induced ion current at 1 uM preincubated for 15 mins followed by ATP addition by two-electrode voltage clamp assay relative to control. It is filed as cell-based.
The target of test [11] is T8, P2X purinoceptor 7 (Homo sapiens, UniProt Q99572).
T8 sequence (Q99572 whole entry): T6 sequence (whole entry)
Briefly: Antagonist activity at recombinant human P2X7 receptor assessed as inhibition of BzATP-mediated Yo-Pro uptake measured for 1 hr by FLIPR assay.

The target of test [12] is T8, P2X purinoceptor 7. The test can be described thus: Antagonist activity at human P2X7 receptor expressed in HEK293 cells assessed as inhibition of BzATP-induced accumulation of ethidium+ after 120 mins by fluorescence assay. It is filed as cell-based.

Substitutions are numbered along the chain they refer to. pIC50: −log10 of the molar value.

Turning to `Cc1nc(/N=N/c2ccc(C(=O)O)cc2)c(COP(=O)(O)O)c(C=O)c1O`, the pIC50 is 7.52 at P2X purinoceptor 1 [1] and 7.37 at P2X purinoceptor 1 [2].
`Cc1nc(/N=N/c2ccc(S(=O)(=O)O)cc2S(=O)(=O)O)c(COP(=O)(O)O)c(C=O)c1O` had a pIC50 on P2X purinoceptor 1 [3] of 7.00.
On to `Cc1nc(Cc2cccc(Oc3ccccc3)c2)c(/C=C/C(=O)O)c(C=O)c1O`, for which the inhibition was determined as 77.4% in test [4]; 49.2% in test [5]; 15.1% in test [6]; 18.3% in test [7]; 59.7% in [8]; 70.8% in test [10]. Moreover, at P2X purinoceptor 3, the pIC50 was 7.22. Further, the inhibition at 20 µM in [9] worked out at 65%.
Turning to `CN([C@@H](Cc1ccc(OS(=O)(=O)c2cccc3cnccc23)cc1)C(=O)N1CCN(c2ccccc2)CC1)S(=O)(=O)c1cccc2cnccc12`, the results for the pIC50 on P2X purinoceptor 7 [11] and on P2X purinoceptor 7 [12] were 6.68 and 6.80, respectively.
